Data set [1] in a line: Aqueous solubility by lyophilization solubility assay. Format: physicochemical. Put shortly:
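Amorphous powders from lyophilized material, as TFA salts; aqueous solubility measured by nephelometry.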

The test system of another data set is Enterococcus faecalis. The data set can be described thus: Antibacterial activity against Enterococcus faecalis C21560 in liquid culture by turbidity method. It counts as functional. Put shortly:
(§1)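 MIC is the lowest concentration giving 100% inhibition of bacterial growth in liquid culture, read by turbidity.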

The test system of data set [2] is Staphylococcus aureus. The data set can be described thus: Antibacterial activity against Staphylococcus aureus MB2865 in liquid culture by turbidity method. Format: functional. In short, it runs like this: as §1
The subject of another data set is Streptococcus pneumoniae. The data set can be described thus: Antibacterial activity against Streptococcus pneumoniae CL2883 in liquid culture by turbidity method. It counts as functional. In short, it runs like this:
as §1

The test system of data set [3] is Staphylococcus aureus. The data set can be described thus: Antibacterial activity against Staphylococcus aureus infected in mouse model assessed as reduction of >= 2 log 10 cfu kidney burden. Format: functional. In short, it runs like this: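 Systemic S. aureus infection mouse model (SATOA). Compounds were given iv; […]. Kidney bacterial burden (cfu) was compared with untreated control. ED99 is the dose giving a reduction of at least 2 log10 cfu in kidney burden.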

The values below come from ChEMBL document CHEMBL1136943, “Nocathiacin analogs: Synthesis and antibacterial activity of novel water-soluble amides” (Bioorg Med Chem Lett, 2009).

Each structure is given as a SMILES string. Values after ≈ are worked out from the molar mass of the structure shown.

Usually solubility stands for the concentration that dissolves in the medium under given conditions. A high value points to a readily soluble substance. Regarding `CO/C(C)=C1/NC(=O)[C@H]([C@@H](C)O)NC(=O)c2csc(n2)-c2cc(O)c(-c3nc(C(=O)NCCNCC(O)CO)cs3)nc2-c2csc(n2)[C@@H]2COC(=O)c3c4c5c(cccc5n3O)COC(=O)[C@@H](O[C@H]3C[C@](C)(O)[C@H](N(C)C)[C@H](C)O3)[C@@H](OC4)[C@H](NC(=O)c3csc1n3)c1nc(cs1)C(=O)N2.O=C(O)C(F)(F)F` (stereo partly specified), in data set [1], the concentration in solution (solubility) came to 10000 µg/mL.
For orientation: MIC means the lowest concentration found to suppress growth. A lower MIC goes with greater potency. Turning to `CO/C(C)=C1/NC(=O)[C@H]([C@@H](C)O)NC(=O)c2csc(n2)-c2cc(O)c(-c3nc(C(=O)N4CCN(CC(=O)N(C)C)CC4)cs3)nc2-c2csc(n2)[C@@H]2COC(=O)c3c4c5c(cccc5n3O)COC(=O)[C@@H](O[C@H]3C[C@](C)(O)[C@H](N(C)C)[C@H](C)O3)[C@@H](OC4)[C@H](NC(=O)c3csc1n3)c1nc(cs1)C(=O)N2`, the MIC turned out to be 0.25 µg/mL (≈ 0.164 µM) in the data set with Enterococcus faecalis, 0.12 µg/mL (≈ 0.0788 µM) against Staphylococcus aureus [2] and 0.0038 µg/mL (≈ 0.0025 µM) in the data set on Streptococcus pneumoniae.
For the compound `CO/C(C)=C1/NC(=O)[C@H]([C@@H](C)O)NC(=O)c2csc(n2)-c2cc(O)c(-c3nc(C(=O)N(C)CCN(C)C)cs3)nc2-c2csc(n2)[C@@H]2COC(=O)c3c4c5c(cccc5n3O)COC(=O)[C@@H](O[C@H]3C[C@](C)(O)[C@H](N(C)C)[C@H](C)O3)[C@@H](OC4)[C@H](NC(=O)c3csc1n3)c1nc(cs1)C(=O)N2`, the MIC turned out to be 0.12 µg/mL (≈ 0.0826 µM) in the data set on Enterococcus faecalis, 0.06 µg/mL (≈ 0.0413 µM) in the data set with Staphylococcus aureus [2] and 0.0038 µg/mL (≈ 0.00261 µM) against Streptococcus pneumoniae. Besides, the ED99 in the data set with Staphylococcus aureus [3] was above 0.5 mg/kg.
For `CO/C(C)=C1/NC(=O)[C@H]([C@@H](C)O)NC(=O)c2csc(n2)-c2cc(O)c(-c3nc(C(=O)NCC(=O)N4CCN(C)CC4)cs3)nc2-c2csc(n2)[C@@H]2COC(=O)c3c4c5c(cccc5n3O)COC(=O)[C@@H](O[C@H]3C[C@](C)(O)[C@H](N(C)C)[C@H](C)O3)[C@@H](OC4)[C@H](NC(=O)c3csc1n3)c1nc(cs1)C(=O)N2.O=C(O)C(F)(F)F`, the solubility in data set [1] is above 10000 µg/mL.
Take `CO/C(C)=C1/NC(=O)[C@H]([C@@H](C)O)NC(=O)c2csc(n2)-c2cc(O)c(-c3nc(C(=O)NCCN)cs3)nc2-c2csc(n2)[C@@H]2COC(=O)c3c4c5c(cccc5n3O)COC(=O)[C@@H](O[C@H]3C[C@](C)(O)[C@H](N(C)C)[C@H](C)O3)[C@@H](OC4)[C@H](NC(=O)c3csc1n3)c1nc(cs1)C(=O)N2.O=C(O)C(F)(F)F`: the solubility in data set [1] is above 10000 µg/mL.
Same read-out and setting: for `CO/C(C)=C1/NC(=O)[C@H]([C@@H](C)O)NC(=O)c2csc(n2)-c2cc(O)c(-c3nc(C(=O)NCCCN4CCN(C)CC4)cs3)nc2-c2csc(n2)[C@@H]2COC(=O)c3c4c5c(cccc5n3O)COC(=O)[C@@H](O[C@H]3C[C@](C)(O)[C@H](N(C)C)[C@H](C)O3)[C@@H](OC4)[C@H](NC(=O)c3csc1n3)c1nc(cs1)C(=O)N2.O=C(O)C(F)(F)F` the value was above 10000 µg/mL.
Turning to `CO/C(C)=C1/NC(=O)[C@H]([C@@H](C)O)NC(=O)c2csc(n2)-c2cc(O)c(-c3nc(C(=O)NCCCN(C)C)cs3)nc2-c2csc(n2)[C@@H]2COC(=O)c3c4c5c(cccc5n3O)COC(=O)[C@@H](O[C@H]3C[C@](C)(O)[C@H](N(C)C)[C@H](C)O3)[C@@H](OC4)[C@H](NC(=O)c3csc1n3)c1nc(cs1)C(=O)N2`, the MIC was 0.12 µg/mL (≈ 0.0826 µM) against Enterococcus faecalis, 0.06 µg/mL (≈ 0.0413 µM) in the data set on Staphylococcus aureus [2] and 0.00095 µg/mL (≈ 0.000654 µM) in the data set with Streptococcus pneumoniae. For the same compound, in the data set with Staphylococcus aureus [3], the ED99 was above 0.5 mg/kg.
For `CO/C(C)=C1/NC(=O)[C@H]([C@@H](C)O)NC(=O)c2csc(n2)-c2cc(O)c(-c3nc(C(=O)NCCNC(=O)CN4CCOCC4)cs3)nc2-c2csc(n2)[C@@H]2COC(=O)c3c4c5c(cccc5n3O)COC(=O)[C@@H](O[C@H]3C[C@](C)(O)[C@H](N(C)C)[C@H](C)O3)[C@@H](OC4)[C@H](NC(=O)c3csc1n3)c1nc(cs1)C(=O)N2.O=C(O)C(F)(F)F`, the solubility in data set [1] is above 10000 µg/mL.
On the same count and under the same terms, for `CO/C(C)=C1/NC(=O)[C@H]([C@@H](C)O)NC(=O)c2csc(n2)-c2cc(O)c(-c3nc(C(=O)NCCNC(=O)CN(C)C)cs3)nc2-c2csc(n2)[C@@H]2COC(=O)c3c4c5c(cccc5n3O)COC(=O)[C@@H](O[C@H]3C[C@](C)(O)[C@H](N(C)C)[C@H](C)O3)[C@@H](OC4)[C@H](NC(=O)c3csc1n3)c1nc(cs1)C(=O)N2.O=C(O)C(F)(F)F` the value was above 10000 µg/mL; for `CO/C(C)=C1/NC(=O)[C@H]([C@@H](C)O)NC(=O)c2csc(n2)-c2cc(O)c(-c3nc(C(=O)N(C)CCN(C)C)cs3)nc2-c2csc(n2)[C@@H]2COC(=O)c3c4c5c(cccc5n3O)COC(=O)[C@@H](O[C@H]3C[C@](C)(O)[C@H](N(C)C)[C@H](C)O3)[C@@H](OC4)[C@H](NC(=O)c3csc1n3)c1nc(cs1)C(=O)N2.O=C(O)C(F)(F)F`, above 10000 µg/mL.
`CO/C(C)=C1/NC(=O)[C@H]([C@@H](C)O)NC(=O)c2csc(n2)-c2cc(O)c(-c3nc(C(=O)NCCNC(N)=O)cs3)nc2-c2csc(n2)[C@@H]2COC(=O)c3c4c5c(cccc5n3O)COC(=O)[C@@H](O[C@H]3C[C@](C)(O)[C@H](N(C)C)[C@H](C)O3)[C@@H](OC4)[C@H](NC(=O)c3csc1n3)c1nc(cs1)C(=O)N2.O=C(O)C(F)(F)F` registered a solubility in data set [1] below 10000 µg/mL.
Compound `CO/C(C)=C1/NC(=O)[C@H]([C@@H](C)O)NC(=O)c2csc(n2)-c2cc(O)c(-c3nc(C(=O)NCCCN(C)C)cs3)nc2-c2csc(n2)[C@@H]2COC(=O)c3c4c5c(cccc5n3O)COC(=O)[C@@H](O[C@H]3C[C@](C)(O)[C@H](N(C)C)[C@H](C)O3)[C@@H](OC4)[C@H](NC(=O)c3csc1n3)c1nc(cs1)C(=O)N2.O=C(O)C(F)(F)F` had a solubility in data set [1] above 10000 µg/mL.
In data set [1], `CO/C(C)=C1/NC(=O)[C@H]([C@@H](C)O)NC(=O)c2csc(n2)-c2cc(O)c(-c3nc(C(=O)NCCCN4CCOCC4)cs3)nc2-c2csc(n2)[C@@H]2COC(=O)c3c4c5c(cccc5n3O)COC(=O)[C@@H](O[C@H]3C[C@](C)(O)[C@H](N(C)C)[C@H](C)O3)[C@@H](OC4)[C@H](NC(=O)c3csc1n3)c1nc(cs1)C(=O)N2.O=C(O)C(F)(F)F` registered a solubility above 10000 µg/mL.
Consider `CO/C(C)=C1/NC(=O)[C@H]([C@@H](C)O)NC(=O)c2csc(n2)-c2cc(O)c(-c3nc(C(=O)NCCN)cs3)nc2-c2csc(n2)[C@@H]2COC(=O)c3c4c5c(cccc5n3O)COC(=O)[C@@H](O[C@H]3C[C@](C)(O)[C@H](N(C)C)[C@H](C)O3)[C@@H](OC4)[C@H](NC(=O)c3csc1n3)c1nc(cs1)C(=O)N2`, for which the results for the MIC against Enterococcus faecalis, in the data set with Staphylococcus aureus [2] and against Streptococcus pneumoniae were 2 µg/mL (≈ 1.42 µM), 0.5 µg/mL (≈ 0.354 µM) and 0.06 µg/mL (≈ 0.0425 µM), respectively.
Regarding `CO/C(C)=C1/NC(=O)[C@H]([C@@H](C)O)NC(=O)c2csc(n2)-c2cc(O)c(-c3nc(C(=O)NCCNC(N)=O)cs3)nc2-c2csc(n2)[C@@H]2COC(=O)c3c4c5c(cccc5n3O)COC(=O)[C@@H](O[C@H]3C[C@](C)(O)[C@H](N(C)C)[C@H](C)O3)[C@@H](OC4)[C@H](NC(=O)c3csc1n3)c1nc(cs1)C(=O)N2`, the MIC with Enterococcus faecalis is 0.5 µg/mL (≈ 0.344 µM); in the data set with Staphylococcus aureus [2] it was 0.06 µg/mL (≈ 0.0412 µM); against Streptococcus pneumoniae, 0.0075 µg/mL (≈ 0.00516 µM).
In data set [1], `CO/C(C)=C1/NC(=O)[C@H]([C@@H](C)O)NC(=O)c2csc(n2)-c2cc(O)c(-c3nc(C(=O)NCCN(C)C)cs3)nc2-c2csc(n2)[C@@H]2COC(=O)c3c4c5c(cccc5n3O)COC(=O)[C@@H](O[C@H]3C[C@](C)(O)[C@H](N(C)C)[C@H](C)O3)[C@@H](OC4)[C@H](NC(=O)c3csc1n3)c1nc(cs1)C(=O)N2.O=C(O)C(F)(F)F` came in with a solubility above 10000 µg/mL.
`CO/C(C)=C1/NC(=O)[C@H]([C@@H](C)O)NC(=O)c2csc(n2)-c2cc(O)c(-c3nc(C(=O)N4CCN(CC(=O)N(C)C)CC4)cs3)nc2-c2csc(n2)[C@@H]2COC(=O)c3c4c5c(cccc5n3O)COC(=O)[C@@H](O[C@H]3C[C@](C)(O)[C@H](N(C)C)[C@H](C)O3)[C@@H](OC4)[C@H](NC(=O)c3csc1n3)c1nc(cs1)C(=O)N2.O=C(O)C(F)(F)F` came in with a solubility in data set [1] above 10000 µg/mL.
In the case of `CO/C(C)=C1/NC(=O)[C@H]([C@@H](C)O)NC(=O)c2csc(n2)-c2cc(O)c(-c3nc(C(=O)NCCNCC(O)CO)cs3)nc2-c2csc(n2)[C@@H]2COC(=O)c3c4c5c(cccc5n3O)COC(=O)[C@@H](O[C@H]3C[C@](C)(O)[C@H](N(C)C)[C@H](C)O3)[C@@H](OC4)[C@H](NC(=O)c3csc1n3)c1nc(cs1)C(=O)N2` (stereo partly specified), the MIC worked out at 2 µg/mL (≈ 1.35 µM) in the data set with Enterococcus faecalis, 0.5 µg/mL (≈ 0.337 µM) against Staphylococcus aureus [2] and 0.125 µg/mL (≈ 0.0841 µM) against Streptococcus pneumoniae.
Compound `C=C(NC(=O)c1csc(-c2nc3c(cc2O)-c2nc(cs2)C(=O)N[C@@H]([C@@H](C)O)C(=O)N/C(=C(\C)OC)c2nc(cs2)C(=O)N[C@@H]2c4nc(cs4)C(=O)N[C@@H](COC(=O)c4c5c6c(cccc6n4O)COC(=O)[C@@H](O[C@H]4C[C@](C)(O)[C@H](N(C)C)[C@H](C)O4)[C@H]2OC5)c2nc-3cs2)n1)C(N)=O.O=C(O)C(F)(F)F` [NOCATHIACIN I] had a solubility in data set [1] of 340 µg/mL.
`CO/C(C)=C1/NC(=O)[C@H]([C@@H](C)O)NC(=O)c2csc(n2)-c2cc(O)c(-c3nc(C(=O)N4CCN(C)CC4)cs3)nc2-c2csc(n2)[C@@H]2COC(=O)c3c4c5c(cccc5n3O)COC(=O)[C@@H](O[C@H]3C[C@](C)(O)[C@H](N(C)C)[C@H](C)O3)[C@@H](OC4)[C@H](NC(=O)c3csc1n3)c1nc(cs1)C(=O)N2.O=C(O)C(F)(F)F` showed a solubility in data set [1] above 10000 µg/mL.
For `CO/C(C)=C1/NC(=O)[C@H]([C@@H](C)O)NC(=O)c2csc(n2)-c2cc(O)c(-c3nc(C(=O)NCCNC(=O)c4cc(O)cc(O)c4)cs3)nc2-c2csc(n2)[C@@H]2COC(=O)c3c4c5c(cccc5n3O)COC(=O)[C@@H](O[C@H]3C[C@](C)(O)[C@H](N(C)C)[C@H](C)O3)[C@@H](OC4)[C@H](NC(=O)c3csc1n3)c1nc(cs1)C(=O)N2`, the MIC against Enterococcus faecalis and against Staphylococcus aureus [2] was above 1 µg/mL throughout.
